Data reported in the array DNA melting data of Ke et al. (doi:10.1101/2024.01.08.574731).

Assays:
[1] = folding enthalpy; higher = less favourable; fluorescence melt of hairpins on a sequencing array, two-state fit; conditions: sodium 0.088 M
In short: (§1)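 Hairpins were imaged by Cy3 fluorescence on a sequenced MiSeq flow cell with annealed Cy3 and quencher oligos, in 50 mM Na-HEPES pH 8.0, 25 mM NaCl, in 2.5 °C steps up to 60 °C. Bootstrapped two-state fits of normalised signals gave melting temperature and folding enthalpy. Four replicates were combined by inverse variance, and fitted temperatures were raised by 9.35 °C to match UV melts.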

[2] = melting temperature; fluorescence melt of hairpins on a sequencing array, two-state fit, raised by 9.35 °C to match UV melts; conditions: sodium 0.088 M
In short: as §1

| Sequence | folding enthalpy [1] [kcal/mol] | Tm [2] [°C] |
| --- | --- | --- |
| GACCGTGGAAACGCGGTC (((((.(....).))))) | -40 | 58.6 |
| GACCTAGCGAAAGCTGTC (((..(((....)))))) | -11.6 | 33 |
| GACCTCCGAAAGGACGTC (((.(((....))).))) | -27.3 | 42 |
| GACCTCGCGAAAGCGGTC (((..(((....)))))) | -12.3 | 42.3 |
| GACCTGGAAACAGGTC ((((((....)))))) | -40.6 | 61.4 |
| GACCTGGGAAACCAGACC (..((((....))))..) | -10.3 | 24.6 |
| GACCTGGGAAACCAGGCC (.(((((....))))).) | -12.7 | 46.4 |
| GACCTTGGAAACAAGGCC (.(((((....))))).) | -17.2 | 45.2 |
| GACGAACCGAAAGGTGTC (((..(((....)))))) | -16.4 | 43.1 |
| GACGACGAAAGTCATGTC ((((((....)))..))) | -15.2 | 40.3 |
| GACGACGAAAGTCCAGTC ((((((....)))..))) | -21.5 | 36.2 |
| GACGACGAAAGTCCCGTC ((((((....)))..))) | -16.6 | 34.3 |
| GACGACGAAAGTCGCGTC ((((((....)))..))) | -10.6 | 49.9 |
| GACGACGAAAGTCTCGTC ((((((....)))..))) | -17.1 | 46.9 |
| GACGACGAAAGTCTGGTC ((((((....)))..))) | -21.8 | 41.2 |
| GACGACGGAAACGTTGTC (((.(((....))).))) | -43.1 | 55 |
| GACGAGGGAAACCTCATC ((.((((....)))).)) | -20.3 | 31.2 |
| GACGATGAAAATCGTC ((((((....)))))) | -31.1 | 61.1 |
| GACGATGGAAACACCATC ((.(.((....)).).)) | -17 | 28.4 |
| GACGATGGAAACATCATC ((.((((....)))).)) | -18.4 | 33.4 |
| GACGCACCGAAAGGTGTC (((..(((....)))))) | -8.75 | 32.1 |
| GACGCAGCGAAAGCTGTC (((..(((....)))))) | -7.32 | 33.5 |
| GACGCCGAAAGGCGCGTC ((((((....)))..))) | -9.77 | 49.6 |

| Sequence | folding enthalpy [1] [kcal/mol] | Tm [2] [°C] |
| --- | --- | --- |
| GACGCCGAAAGGCGTGTC ((((((....)))..))) | -8.76 | 66.9 |
| GACGCCGAAAGGCTGGTC ((((((....)))..))) | -16.1 | 48 |
| GACGCGACGAAAGTCGTC (((..(((....)))))) | -8.11 | 35.5 |
| GACGCTGGAAACAACGTC ((((.((....)).)))) | -39.4 | 45.5 |
| GACGCTGGAAACAGTGTC (((.(((....))).))) | -42 | 53.5 |
| GACGGACGAAAGTCAGTC (((.(((....))).))) | -37.5 | 59.5 |
| GACGGAGGAAACCCCGTC (((((.(....).))))) | -37.5 | 51.3 |
| GACGGAGGAAACTCCATC ((.((((....)))).)) | -16.8 | 33.6 |
| GACGGAGGAAACTCTGTC (((.(((....))).))) | -39.4 | 48 |
| GACGGCGAAAGCCGTGTC ((((((....)))..))) | -9.28 | 63.9 |
| GACGGGGGAAACCCCATC ((.((((....)))).)) | -14.7 | 37 |
| GACGGTACGAAAGTAGTC (((..(((....)))))) | -16 | 34.5 |
| GACGGTGGAAACACCACC (..((((....))))..) | -11.1 | 35.2 |
| GACGGTGGAAACACCGCC (.(((((....))))).) | -12.7 | 50.4 |
| GACGGTGGAAACGCTGTC (((.(.(....).).))) | -22.2 | 40.9 |
| GACGTACCGAAAGGTGTC (((..(((....)))))) | -22.4 | 41.9 |
| GACGTACGAAAGTAGTC (((.(((....)))))) | -34 | 52.8 |
| GACGTAGCGAAAGCTGTC (((..(((....)))))) | -17.7 | 47.1 |
| GACGTCGGAAACGGTGTC (((..((....))..))) | -25.7 | 43 |
| GACGTGACGAAAGTCGTC (((..(((....)))))) | -14.2 | 49.4 |
| GACGTGGGAAACCGTGTC (((..((....))..))) | -16.8 | 36.6 |
| GACGTTGCGAAAGCAGTC (((..(((....)))))) | -16.5 | 49.9 |
| GACTAACCGAAAGGTGTC (((..(((....)))))) | -18.3 | 41.4 |

| Sequence | folding enthalpy [1] [kcal/mol] | Tm [2] [°C] |
| --- | --- | --- |
| GACTAACGAAAGTTGTC (((.(((....)))))) | -24.1 | 42.4 |
| GACTACGAAAGTACTGTC ((((((....)))..))) | -18.5 | 29.9 |
| GACTACGAAAGTATGTC ((((((....))).))) | -26.2 | 44.7 |
| GACTACGGAAACGTGGTC (((.(((....))).))) | -42.8 | 52 |
| GACTAGCCGAAAGGCGTC (((..(((....)))))) | -9.39 | 40.5 |
| GACTAGCGAAAGCTGGTC (((.(((....))).))) | -34.1 | 61 |
| GACTATCCGAAAGGAGTC (((..(((....)))))) | -17 | 34.1 |
| GACTATGGAAACGTAGTC (((((.(....).))))) | -32.4 | 42 |
| GACTCACGAAAGTGGTC (((.(((....)))))) | -20 | 46.6 |
| GACTCCCGAAAGGGTGTC (((.(((....))).))) | -33.1 | 58.3 |
| GACTCCGAAAGGAGAGTC ((((((....)))..))) | -12.9 | 43 |
| GACTCCGGAAACAGAGTC (((((.(....).))))) | -36.5 | 40.1 |
| GACTCGCGAAAGCGTGTC (((.(((....))).))) | -27.1 | 63.3 |
| GACTCGGCGAAAGCCGTC (((..(((....)))))) | -4.78 | 36.2 |
| GACTCGGGAAACCAAGTC ((((.((....)).)))) | -25 | 37.6 |
| GACTCGGGAAACCGAACC (..((((....))))..) | -9.35 | 22.6 |
| GACTCGGGAAACCGGGTC (((.(((....))).))) | -40.6 | 55.1 |
| GACTCTGGAAACGGAGTC (((((.(....).))))) | -46.5 | 50.3 |
| GACTGACGAAAGTCTGTC (((.(((....))).))) | -36.7 | 54.9 |
| GACTGAGGAAACCCAGTC (((((.(....).))))) | -33.7 | 44.8 |
| GACTGAGGAAACTCAGCC (.(((((....))))).) | -16.9 | 43.4 |
| GACTGCACGAAAGTGGTC (((..(((....)))))) | -13.9 | 35.3 |
| GACTGCCGAAAGGCTGTC (((.(((....))).))) | -30.9 | 63.2 |

| Sequence | folding enthalpy [1] [kcal/mol] | Tm [2] [°C] |
| --- | --- | --- |
| GACTGCGAAAGCACCGTC ((((((....)))..))) | -10.7 | 37.6 |
| GACTGCGAAAGCACGGTC ((((((....)))..))) | -12.4 | 42.4 |
| GACTGCGAAAGCAGGGTC ((((((....)))..))) | -12.4 | 62.2 |
| GACTGCGAAAGCAGGTC ((((((....))).))) | -13.1 | 58.1 |
| GACTGCGAAAGCAGTGTC ((((((....)))..))) | -10.2 | 58.6 |
| GACTGCGGAAACACAGTC (((((.(....).))))) | -26.8 | 47.4 |
| GACTGCGGAAACGCAACC (..((((....))))..) | -9.21 | 25.1 |
| GACTGCGGAAACGCGGTC (((.(((....))).))) | -34.1 | 63.5 |
| GACTGGGGAAACCCGGTC (((.(((....))).))) | -41.7 | 54.1 |
| GACTGGGGAAACTCAGTC (((((.(....).))))) | -40.5 | 49.9 |
| GACTGGGGAAACTCGGTC (((.(.(....).).))) | -21.3 | 38.5 |
| GACTTACGAAAGTAGGTC (((.(((....))).))) | -27.5 | 49.3 |
| GACTTACGAAAGTAGTC (((.(((....)))))) | -26.8 | 43.1 |
| GACTTACGAAAGTATGTC (((.(((....))).))) | -32.9 | 47.8 |
| GACTTCCGAAAGGACGTC (((.(((....))).))) | -32.3 | 48.9 |
| GACTTCGGAAACGAAATC ((.((((....)))).)) | -22.9 | 31.9 |
| GACTTGCGAAAGCACGTC (((.(((....))).))) | -23.3 | 52.4 |
| GACTTGGGAAACCAAGTC (((((((....))))))) | -35.8 | 62.3 |
| GACTTGGGAAACCAGGTC (((.(((....))).))) | -37 | 46.4 |
| GACTTTGGAAACAAGGTC (((.(((....))).))) | -38.1 | 41.8 |
| GAGAACACGAAAGTGCTC (((..(((....)))))) | -15.6 | 32.9 |
| GAGAACGAAAGTTCTC ((((((....)))))) | -36 | 62.4 |
